ChEMBL document CHEMBL1142436, “Design and synthesis of 4-substituted indolo[3,2-e][1,2,3]triazolo[1,5-a]pyrimidine derivatives with antitumor activity” (2008)

Legend:
Assay type in all cases: functional
CCRF-CEM = test: Growth inhibition of human CCRF-CEM cells after 48 hrs
Procedure, shortened: (§1)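 NCI ~60-line screen. Cells were grown in RPMI 1640 with 5% FBS and 2 mM L-glutamine and plated at 5000–40000 cells/well. After a 24 h preincubation, five drug concentrations from DMSO stocks were added for 48 h at 37 °C. Cells were TCA-fixed, stained with SRB and read at 515 nm. GI50 was taken from time-zero and control absorbances and reported as pGI50.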

HL-60 = test: Growth inhibition of human HL60 cells after 48 hrs; details: HL-60, 48 h; procedure, shortened: as §1
MOLT-4 = test: Growth inhibition of human MOLT4 cells after 48 hrs; details: MOLT-4, 48 h; procedure, shortened: as §1
[1] = Growth inhibition of human HS578T cells after 48 hrs; details: Hs-578T; procedure, shortened: as §1
RPMI-8226 = test: Growth inhibition of human RPMI8226 cells after 48 hrs; details: RPMI-8226, 48 h; procedure, shortened: as §1
A549 = test: Growth inhibition of human A549 cells after 48 hrs; details: A549, 48 h; procedure, shortened: as §1
NCI-H226 = test: Growth inhibition of human NCI-H226 cells after 48 hrs; details: NCI-H226, 48 h; procedure, shortened: as §1
NCI-H322M = test: Growth inhibition of human NCI-H322M cells after 48 hrs; procedure, shortened: as §1
NCI-H460 = test: Growth inhibition of human NCI-H460 cells after 48 hrs; details: NCI-H460, 48 h; procedure, shortened: as §1
HCC 2998 = test: Growth inhibition of human HCC2998 cells after 48 hrs; details: HCC 2998, 48 h; procedure, shortened: as §1
HCT-116 = test: Growth inhibition of human HCT116 cells after 48 hrs; details: HCT-116, 48 h; procedure, shortened: as §1
HCT-15 = test: Growth inhibition of human HCT15 cells after 48 hrs; details: HCT-15, 48 h; procedure, shortened: as §1
HT-29 = test: Growth inhibition of human HT29 cells after 48 hrs; details: HT-29, 48 h; procedure, shortened: as §1
KM12 = test: Growth inhibition of human KM12 cells after 48 hrs; details: KM12, 48 h; procedure, shortened: as §1
SF-295 = test: Growth inhibition of human SF295 cells after 48 hrs; details: SF-295, 48 h; procedure, shortened: as §1
SNB-19 = test: Growth inhibition of human SNB19 cells after 48 hrs; details: SNB-19, 48 h
Procedure, shortened: (§2)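 NCI 60-line screen: cells in RPMI 1640 with 5% FBS and 2 mM L-glutamine, plated at 5000–40000 cells/well, grown 24 h (37 °C, 5% CO₂), then exposed to five 10-fold or ½-log dilutions (DMSO stock) for 48 h. Fixed with TCA (final 10% for adherent cells, 16% for suspension cells), then SRB stained with absorbance at 515 nm. GI50 from percentage growth relative to time-zero and control wells.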

U-251 = test: Growth inhibition of human U251 cells after 48 hrs; details: U-251, 48 h; procedure, shortened: as §2
M14 = test: Growth inhibition of human M14 cells after 48 hrs; details: M14, 48 h; procedure, shortened: as §1
SK-MEL-28 = test: Growth inhibition of human SK-MEL28 cells after 48 hrs; details: SK-MEL-28, 48 h; procedure, shortened: as §1
SK-MEL-5 = test: Growth inhibition of human SK-MEL5 cells after 48 hrs; details: SK-MEL-5, 48 h; procedure, shortened: as §1
UACC-257 = test: Growth inhibition of human UACC257 cells after 48 hrs; details: UACC-257, 48 h; procedure, shortened: as §2
UACC-62 = test: Growth inhibition of human UACC62 cells after 48 hrs; details: UACC-62, 48 h; procedure, shortened: as §2
OVCAR-3 = test: Growth inhibition of human OVCAR-3 cells after 48 hrs; details: OVCAR-3, 48 h; procedure, shortened: as §1
OVCAR-5 = test: Growth inhibition of human OVCAR5 cells after 48 hrs; details: OVCAR-5, 48 h; procedure, shortened: as §1
OVCAR-8 = test: Growth inhibition of human OVCAR8 cells after 48 hrs; details: OVCAR-8, 48 h; procedure, shortened: as §1
A498 = test: Growth inhibition of human A498 cells after 48 hrs; details: A498, 48 h; procedure, shortened: as §1
ACHN = test: Growth inhibition of human ACHN cells after 48 hrs; procedure, shortened: as §1
CAKI-1 = test: Growth inhibition of human CAKI1 cells after 48 hrs; details: CAKI-1, 48 h; procedure, shortened: as §1
RXF 393 = test: Growth inhibition of human RXF393 cells after 48 hrs; details: RXF 393, 48 h; procedure, shortened: as §1
SN12C = test: Growth inhibition of human SN12C cells after 48 hrs; procedure, shortened: as §2
DU-145 = test: Growth inhibition of human DU145 cells after 48 hrs; details: DU-145, 48 h; procedure, shortened: as §1
MCF7 = test: Growth inhibition of human MCF7 cells after 48 hrs; details: MCF7, 48 h; procedure, shortened: as §1
MDA-MB-231 = test: Growth inhibition of human MDA-MB-231 cells after 48 hrs; details: MDA-MB-231, 48 h; procedure, shortened: as §1
[2] = read-out: Log LC50 (the source's name) (converted)

## Cn1c2ccccc2c2c(=O)n(CCCC(=O)NCCc3c[nH]cn3)c3c(-c4ccccc4)nnn3c21
CCRF-CEM
  GI50: 1.51 µM
  LC50: > 50.1 µM
CCRF-CEM; read-out: pTGI (converted)
  TGI: > 50.1 µM
HL-60
  GI50: 11.7 µM
  LC50: > 50.1 µM
HL-60; read-out: pTGI (converted)
  TGI: 28.2 µM
MOLT-4
  GI50: 3.98 µM
  LC50: > 50.1 µM
MOLT-4; read-out: pTGI (converted)
  TGI: 21.4 µM
[1]
  GI50: 10.5 µM
  LC50 (50% lethal concentration): 49 µM
[1]; read-out: pTGI (converted)
  TGI: 22.4 µM
RPMI-8226
  GI50: 10.5 µM
  LC50: > 50.1 µM
RPMI-8226; read-out: pTGI (converted)
  TGI: 28.8 µM
A549
  GI50: 12.9 µM
A549; [2]
  CC50: 45.7 µM
A549; read-out: pTGI (converted)
  TGI: 24 µM
NCI-H226
  GI50: > 50.1 µM
NCI-H226; [2]
  CC50: > 50.1 µM
NCI-H226; read-out: pTGI
  TGI: > 50.1 µM
NCI-H322M
  GI50: 11 µM
  LC50: > 50.1 µM
NCI-H322M; read-out: pTGI (converted)
  TGI: 29.5 µM
NCI-H460
  GI50: 11 µM
  LC50: > 50.1 µM
NCI-H460; read-out: pTGI (converted)
  TGI: 24.5 µM
HCC 2998
  GI50: 9.55 µM
  LC50: 40.7 µM
HCC 2998; read-out: pTGI (converted)
  TGI: 20 µM
HCT-116
  GI50: 5.89 µM
  LC50: 32.4 µM
HCT-116; read-out: pTGI (converted)
  TGI: 13.8 µM
HCT-15
  GI50: 14.5 µM
  LC50: > 50.1 µM
HCT-15; read-out: pTGI
  TGI: 43.7 µM
HT-29
  GI50: 8.51 µM
  LC50 (concentration killing 50% of cells): 37.2 µM
HT-29; read-out: pTGI (converted)
  TGI: 17.8 µM
KM12
  GI50: 8.13 µM
  LC50: 35.5 µM
KM12; read-out: pTGI (converted)
  TGI: 17 µM
SF-295
  GI50: 9.12 µM
  LC50: 34.7 µM
SF-295; read-out: pTGI (converted)
  TGI: 17.8 µM
SNB-19
  GI50: 11.7 µM
  LC50: 49 µM
SNB-19; read-out: pTGI (converted)
  TGI: 24 µM
U-251
  GI50: 9.55 µM
  LC50: 36.3 µM
U-251; read-out: pTGI (converted)
  TGI: 18.6 µM
M14
  GI50: 12 µM
  LC50: 49 µM
M14; read-out: pTGI (converted)
  TGI: 24.5 µM
SK-MEL-28
  GI50: 8.91 µM
  LC50: 32.4 µM
SK-MEL-28; read-out: pTGI (converted)
  TGI: 17 µM
SK-MEL-5
  GI50: 9.12 µM
  LC50: 32.4 µM
SK-MEL-5; read-out: pTGI (converted)
  TGI: 17 µM
UACC-257
  GI50: 12 µM
  LC50: 38.9 µM
UACC-257; read-out: pTGI (converted)
  TGI: 21.4 µM
UACC-62
  GI50: 9.77 µM
  LC50: 31.6 µM
UACC-62; read-out: pTGI (converted)
  TGI: 17.8 µM
OVCAR-3
  GI50: 8.32 µM
  LC50: 31.6 µM
OVCAR-3; read-out: pTGI (converted)
  TGI: 16.2 µM
OVCAR-5
  GI50: 11 µM
  LC50 (concentration killing 50% of cells): 38 µM
OVCAR-5; read-out: pTGI (converted)
  TGI: 20.4 µM
OVCAR-8
  GI50: 10 µM
  LC50: 42.7 µM
OVCAR-8; read-out: pTGI (converted)
  TGI: 20.9 µM
A498
  GI50: 7.59 µM
A498; [2]
  CC50: 30.9 µM
A498; read-out: pTGI (converted)
  TGI: 15.1 µM
ACHN
  GI50: 9.77 µM
  LC50: 33.1 µM
ACHN; read-out: pTGI (converted)
  TGI: 17.8 µM
CAKI-1
  GI50: 12 µM
  LC50 (concentration killing 50% of cells): > 50.1 µM
CAKI-1; read-out: pTGI (converted)
  TGI: 33.1 µM
RXF 393
  GI50: 7.41 µM
  LC50: 44.7 µM
RXF 393; read-out: pTGI (converted)
  TGI: 18.2 µM
SN12C
  GI50: 8.71 µM
  LC50: 39.8 µM
SN12C; read-out: pTGI (converted)
  TGI: 18.6 µM
DU-145
  GI50: 6.92 µM
  LC50: 27.5 µM
DU-145; read-out: pTGI (converted)
  TGI: 13.8 µM
MCF7
  GI50: 12.9 µM
  LC50: > 50.1 µM
MCF7; read-out: pTGI (converted)
  TGI: 30.2 µM
MDA-MB-231
  GI50: 9.33 µM
  LC50 (concentration killing 50% of cells): 37.2 µM
MDA-MB-231; read-out: pTGI (converted)
  TGI: 18.6 µM
